Assay outcomes from PubChem BioAssay.
proCasp7 act = counter-screen for procaspase-3 activators: activators of human procaspase-7; activation, % at 8.5 µM; recombinant procaspase-7, Ac-DEVD-pNA absorbance 405 nm; D23A/D198A/D206A triple mutant, cannot self-cleave; scale: DMSO 0, 5 µM enzyme 100; actives 0.093% (n = 330,000); P55210;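 active means percent activation above the screen-wide mean plus 3 SD, cut at about 25% in these data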
Target sequence (P55210 whole entry D23A/D198A/D206A): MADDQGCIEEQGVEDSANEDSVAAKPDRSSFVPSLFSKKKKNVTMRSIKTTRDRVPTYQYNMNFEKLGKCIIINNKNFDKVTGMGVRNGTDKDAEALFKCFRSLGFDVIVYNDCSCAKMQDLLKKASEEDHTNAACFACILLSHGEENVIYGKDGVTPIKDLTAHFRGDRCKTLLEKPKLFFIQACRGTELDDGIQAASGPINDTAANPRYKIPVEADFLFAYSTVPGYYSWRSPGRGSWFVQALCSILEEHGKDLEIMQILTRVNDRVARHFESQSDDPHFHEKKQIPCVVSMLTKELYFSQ
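Assay system: Uncleavable procaspase-7 mutant enzyme | Input: 2 µM procaspase-7 mutant as dispensed | Timing: 1 h compound preincubation, 2 h substrate cleavage, 25 °C | Repeats: One well per compound | Control set: DMSO wells as 0%, DMSO with 5 µM added PC-7 as 100% | Technique: Epi-absorbance of released pNA at 405 nm, two timepoints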
procasp3 activ = activates human procaspase-3; activation, % at 8.5 µM; recombinant procaspase-3 D3A, Ac-DEVD-pNA absorbance 405 nm; actives 0.11% (n = 330,000);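 active means activation above the mean of all tested compounds plus 3 SD, cut at about 21% in these data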;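 further: 0% = DMSO alone and 100% = DMSO wells spiked with extra 5 µM PC-3 D3A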
Target sequence (P42574 whole entry D9A/D28A/D175A): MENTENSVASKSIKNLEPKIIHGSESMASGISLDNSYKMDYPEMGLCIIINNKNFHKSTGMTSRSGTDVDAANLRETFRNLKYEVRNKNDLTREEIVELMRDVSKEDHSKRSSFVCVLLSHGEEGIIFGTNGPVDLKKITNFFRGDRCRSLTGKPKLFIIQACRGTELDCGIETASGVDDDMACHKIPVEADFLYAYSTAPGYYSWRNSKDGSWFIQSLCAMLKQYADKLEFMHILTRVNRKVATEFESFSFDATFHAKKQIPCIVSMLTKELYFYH
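Test system: Procaspase-3 D3A mutant; medium: Zinc-free HEPES/NaCl buffer with 0.01% Triton X-100 at pH 7.4; reagent: DEVD-pNA substrate; doses: one concentration, 8.5 µM nominal, 0.8% DMSO; times: 1 h preincubation plus 2 h reaction at 25 °C; signal: Epi-absorbance at 405 nm of released p-nitroaniline, 0 and 120 min; replicates: singlicate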
aDG glyco act = increases alpha dystroglycan glycosylation; activation, % at 10 µM; Pro5-aDG cells, alpha-DG glycosylation AlphaScreen (IIH6); 0% Pro5, 100% B10-LARGE cell signal; actives 0.22% (n = 360,000); AID 624168;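 active means activation of at least 8% versus controls, or a plate z-score of at least 8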;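 further: Pro5 are CHO cells carrying HIG-tagged alpha-DG that lacks glycosylation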
GRIN3A LBD mod = modulates the human NR3A ligand-binding domain; Tm shift relative to glycine control, % at 25 µM; actives 2.5% (n = 340,000); AID 1259313; NR3A LBD differential scanning fluorimetry, Tm shift; 0% = protein alone, 100% = glycine-bound protein;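 active means melting temperature shift of at least 10% of the positive control shift, at one fixed dose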
MPTP inh = permeability transition pore inhibition | isolated mouse mitochondria, Ca2+ swelling absorbance, 30 min | inhibition, % at 10 µM | actives 1.4% (n = 360,000) | AID 602449;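 active means inhibition of 50% or more, scaled per plate between neutral and stimulator controls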;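 further: 0% = DMSO wells given calcium and 100% = 1 mM EGTA wells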
An asterisk follows results filed as active. Compounds with a hit are over-represented: about 3.7% of the library has one in this group of screens.

For O=C(Nc1ccc2c(c1)oc1ccccc12)c1cccnc1 the results were proCasp7 act -15.1, procasp3 activ 2.9, aDG glyco act 1.1, GRIN3A LBD mod 16.9* and MPTP inh 2.1.
`Cc1ccc2oc(-c3ccc(NC(=O)c4cccnc4)cc3)nc2c1` gave proCasp7 act 4.2, procasp3 activ -2.9, aDG glyco act 2.3, GRIN3A LBD mod 35.1* and MPTP inh -1.8.
Screening COc1cc(NC(=S)NCCCN2CCOCC2)c(OC)cc1Cl returned proCasp7 act 8.2, procasp3 activ 5.5, aDG glyco act -0.1, GRIN3A LBD mod 0.1 and MPTP inh -0.6.
Screening CCOc1ccc(C(=O)/C=C/c2cn(CN3CCN(C)CC3)c3ccccc23)cc1 returned proCasp7 act -15.3, procasp3 activ -27.2, aDG glyco act -0.1, GRIN3A LBD mod 32.1* and MPTP inh 1.7.
CCCCCCCCN1C(=O)[C@H](CC(=O)NCCCCc2ccccc2)C[C@@]2(C(=O)OC)CC(C)(C)CC=C12 was read as aDG glyco act 0.1 and MPTP inh 1.1.
`COc1c(C)cc(C(O)c2ncc(-c3ccccc3C(F)(F)F)[nH]2)cc1C` (stereo unspecified) gave aDG glyco act 0.3 and MPTP inh 1.2.
`COc1ccccc1N1CCN(S(=O)(=O)c2ccc3nc(-c4ccccc4)[nH]c3c2)CC1` gave proCasp7 act -4.3, procasp3 activ -2.0, aDG glyco act 0.4, GRIN3A LBD mod 6.5 and MPTP inh 19.0.
Screening O=C(NCc1cccc2[nH]ccc12)C1CCC(=O)N(CCc2ccc(Cl)cc2)C1 (stereo unspecified) returned proCasp7 act 10.7, procasp3 activ -2.0, aDG glyco act 0.1, GRIN3A LBD mod 11.1* and MPTP inh -0.9.
For O=C(NCc1ccc2c(c1)OCO2)C1CC(=O)N(CCc2ccc(Cl)cc2)C1 (stereo unspecified) the results were proCasp7 act -4.7, procasp3 activ 10.4, aDG glyco act 0.1, GRIN3A LBD mod 11.7* and MPTP inh -0.1.
For Cc1ccc(C(O)c2ncc(-c3ccccc3Cl)[nH]2)c(C)c1 (stereo unspecified) the results were aDG glyco act -0.3 and MPTP inh 1.3.
`Cc1ccc(NC(=O)Cn2nnc(C(=O)NCc3cccs3)c2N)cc1Cl` gave proCasp7 act -1.4, procasp3 activ 8.6, aDG glyco act 0.2, GRIN3A LBD mod 16.3* and MPTP inh 0.9.
For COc1ccc(C(=O)Nc2ccc(Nc3ccccc3)cc2)cc1[N+](=O)[O-] the results were proCasp7 act -13.6, procasp3 activ -4.0, aDG glyco act 0.8, GRIN3A LBD mod 27.9* and MPTP inh 0.6.
Screening O=C(COC(=O)CCC1CCCC1)Nc1ccccc1Br returned proCasp7 act -7.7, procasp3 activ 4.6, aDG glyco act 0.2, GRIN3A LBD mod 2.7 and MPTP inh 1.0.
`O=C(Nc1ccc(Cl)c(Cl)c1)Nn1cnnc1` gave aDG glyco act 0.0, GRIN3A LBD mod -2.2 and MPTP inh 40.8.
For C=CCOc1ccc(/C=C/C(=O)OCC(=O)N2CCN(S(=O)(=O)c3ccc(C)cc3C)CC2)cc1 the results were aDG glyco act 0.0, GRIN3A LBD mod 18.8* and MPTP inh -0.5.
For O=C(CN1C(=O)NC2(CCCC2)C1=O)N1CCN(S(=O)(=O)c2cccc(F)c2)CC1 the results were proCasp7 act 4.0, procasp3 activ 0.1, aDG glyco act 0.0, GRIN3A LBD mod 15.9* and MPTP inh -1.5.
`O=C(Nc1ccc(NC(=O)c2cccs2)cc1)c1ccco1` gave proCasp7 act -1.0, procasp3 activ -9.3, aDG glyco act 0.0, GRIN3A LBD mod 20.2* and MPTP inh -5.0.
`Cc1ccc(-n2nc3ccc(NC(=O)c4ccc5c(c4)OCO5)cc3n2)cc1` gave proCasp7 act 2.0, procasp3 activ -3.0, aDG glyco act -0.1, GRIN3A LBD mod 12.9* and MPTP inh -0.3.
Screening COc1ccc2[nH]c3c(c2c1)CCN1C(=O)C(CC(=O)NCc2cccc(C(F)(F)F)c2)C[C@H](C(=O)N2CCCCC2)[C@@]31CCc1ccccc1 (stereo partly specified) returned proCasp7 act -10.2, procasp3 activ -7.3, aDG glyco act 0.1, GRIN3A LBD mod 0.7 and MPTP inh -0.3.
Screening CN(CC(=O)Nc1ccc(F)cc1)C(=O)c1cccc(S(=O)(=O)N2CCN(c3ccc(F)cc3)CC2)c1 returned proCasp7 act -0.5, procasp3 activ 2.7, aDG glyco act 1.6, GRIN3A LBD mod 3.5 and MPTP inh -2.0.
CN(C)c1ccc(C(CNC(=O)c2ccccc2)c2c[nH]c3ccccc23)cc1 (stereo unspecified) was read as proCasp7 act -7.5, procasp3 activ 1.4, aDG glyco act -0.7, GRIN3A LBD mod -4.2 and MPTP inh 0.4.
N#Cc1c(NC(=O)CCN2C(=O)c3ccccc3C2=O)oc(-c2ccccc2)c1-c1ccccc1 was read as proCasp7 act 14.2, procasp3 activ -3.3, aDG glyco act -0.1, GRIN3A LBD mod -1.6 and MPTP inh 0.4.
`CCC(=O)Nc1ccc(NC(=O)c2ccc3ccccc3c2)cc1` gave proCasp7 act 2.1, procasp3 activ -3.5, aDG glyco act 0.1, GRIN3A LBD mod 10.1* and MPTP inh 2.2.
`O=C(O)C1CC=CCC1C(=O)Nc1cccc(Cl)c1` (stereo unspecified) gave proCasp7 act -3.0, procasp3 activ 1.4, aDG glyco act -0.2, GRIN3A LBD mod 11.4* and MPTP inh -0.2.
For CS(=O)(=O)Nc1ccc2c(c1)[C@H]1C[C@H](CC(=O)NCc3ccccc3)O[C@H](CO)[C@H]1O2 the results were aDG glyco act -0.2 and MPTP inh -0.8.
For COCC(=O)N1CCC2CC1c1c(-c3ccc(C(F)(F)F)cc3)cccc12 (stereo unspecified) the results were aDG glyco act 0.0, GRIN3A LBD mod 0.9 and MPTP inh 0.4.
For N#C/C(=C/c1ccc(O)c(O)c1)c1nc2ccccc2[nH]1 the results were proCasp7 act -20.3, procasp3 activ -26.2, aDG glyco act -0.4, GRIN3A LBD mod 19.1* and MPTP inh 5.4.
Screening CCOc1nc(-c2ccc(OC)cc2)ccc1-c1noc(C)n1 returned proCasp7 act -6.4, procasp3 activ -3.9, aDG glyco act 0.2, GRIN3A LBD mod 24.5* and MPTP inh 0.1.
For NC(=O)c1ccccc1NC(=O)CC12CC3CC(CC(Br)(C3)C1)C2 the results were proCasp7 act 7.8, procasp3 activ -2.6, aDG glyco act 0.0, GRIN3A LBD mod -0.9 and MPTP inh -2.2.
Screening CCN(CC(=O)Nc1ccc(NC(C)=O)cc1)C(=O)/C=C/c1ccc2c(c1)OCO2 returned proCasp7 act -0.4, procasp3 activ -0.8, aDG glyco act 0.0, GRIN3A LBD mod 31.1* and MPTP inh -1.6.
For CCOC(=O)C1C2C=CC(CC2)N1c1ccccc1 (stereo unspecified) the results were proCasp7 act -11.2, procasp3 activ 5.2, aDG glyco act -0.2, GRIN3A LBD mod -3.5 and MPTP inh 0.2.
